# Screens deposited in PubChem by several laboratories.
# Calb FLC = affects C. albicans growth with fluconazole; C. albicans CaCi-2 (fluconazole-resistant clinical isolate) + fluconazole, Alamar Blue growth, 48 h; growth inhibition, % (no concentration beside the values); hit rate 0.57% among 300,000;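 active = growth inhibition above about 58% in most replicates, limit read from the data, passing the limit was not always enough; inconclusive = exactly half the replicates above a set limit; inactive = most replicates below a set limit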;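 also: all wells also contain fluconazole at 8 µg/ml as a sub-toxic cotreatment; 0% = median of DMSO wells and 100% = median of geldanamycin control wells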
# CSC inhib = cancer stem cell inhibition | cancer stem cell-like cells viability, luminescence | inhibition, % at 7.5 µM | hit rate 1.1% among 300,000; in the data active = inhibition above about 75%; inconclusive = no clear call, values can overlap the other calls; tested in HMLE shEcad cells
# SKKanGAS inh = SKKanGAS growth inhibition. AID 1662. S. pyogenes SKKanGAS, kanamycin growth, BacTiter-Glo, 6 h. hit rate 1.3% among 300,000. inhibition, % at 7.5 µM;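 active = mean replicate score, as percent of positive control median, at least 50; inconclusive = mean below 50 but one replicate at or above 50; inactive = mean and every replicate below 50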;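 also: strain carries kanamycin resistance gene driven by streptokinase promoter and grows in 40 µg/ml kanamycin; loss of luminescence reflects streptokinase promoter inhibition or plain growth inhibition; 0% = median of DMSO wells and 100% = positive control at its reference dose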
# Mdm2 MdmX PPI = inhibitors of human Mdm2/MdmX interaction; O15151+Q00987; SaOS-2 split-luciferase Mdm2/MdmX complementation, luminescence; inhibition, % at 8 µM; hit rate 3% among 330,000; AID 485346;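 active = inhibition of at least 50% at 8 µM in the primary screen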
# Target sequence (O15151 whole entry, looked up): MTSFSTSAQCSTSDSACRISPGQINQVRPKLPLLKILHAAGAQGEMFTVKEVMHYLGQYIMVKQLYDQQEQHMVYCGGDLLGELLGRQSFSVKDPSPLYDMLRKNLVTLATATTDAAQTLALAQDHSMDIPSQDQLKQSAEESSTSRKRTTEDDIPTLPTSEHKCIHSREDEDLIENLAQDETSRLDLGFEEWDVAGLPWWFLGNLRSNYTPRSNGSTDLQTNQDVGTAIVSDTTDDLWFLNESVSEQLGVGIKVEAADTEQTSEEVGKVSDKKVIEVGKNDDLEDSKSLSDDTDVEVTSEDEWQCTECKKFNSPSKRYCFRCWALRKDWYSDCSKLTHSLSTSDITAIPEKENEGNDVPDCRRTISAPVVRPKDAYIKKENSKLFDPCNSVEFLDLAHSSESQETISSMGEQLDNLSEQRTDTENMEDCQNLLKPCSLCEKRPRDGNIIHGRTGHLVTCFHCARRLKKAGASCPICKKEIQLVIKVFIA
# Target sequence (Q00987 whole entry, looked up): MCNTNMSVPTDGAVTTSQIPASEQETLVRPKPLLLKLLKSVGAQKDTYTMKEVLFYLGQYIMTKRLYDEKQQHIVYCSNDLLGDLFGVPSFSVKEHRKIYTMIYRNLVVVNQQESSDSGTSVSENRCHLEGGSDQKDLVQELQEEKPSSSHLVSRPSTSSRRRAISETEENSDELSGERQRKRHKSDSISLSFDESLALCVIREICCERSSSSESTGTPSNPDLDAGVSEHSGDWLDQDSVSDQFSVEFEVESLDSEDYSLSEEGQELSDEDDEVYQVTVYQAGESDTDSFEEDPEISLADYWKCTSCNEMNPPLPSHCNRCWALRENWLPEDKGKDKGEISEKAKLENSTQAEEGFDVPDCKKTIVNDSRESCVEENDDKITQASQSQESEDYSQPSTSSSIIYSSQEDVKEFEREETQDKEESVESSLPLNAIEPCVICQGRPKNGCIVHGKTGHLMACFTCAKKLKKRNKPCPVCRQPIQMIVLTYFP
# Beta cell apopt = blocks beta cell apoptosis. AID 435005. hit rate 0.8% among 300,000. protection from apoptosis, % (test concentration not listed). INS-1E cytokine-induced death, ATP luminescence, 48 h; percent of positive-control rescue, neutral wells zero;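 active = Every replicate reaches about 75%, or at least half do and their mean reaches it too, limit read from the data; inconclusive = At least half of replicates reach the limit but their mean does not; inactive = Under half of replicates reach the limit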;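 also: 0% = cytokine-treated negative control wells and 100% = positive control rescue; higher means more ATP so stronger rescue from cytokine killing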
# T cruzi repl = T. cruzi replication inhibition; AID 1885; hit rate 1.4% among 300,000; T. cruzi beta-gal in NIH3T3, luminescence, 90 h; inhibition, % (concentration not given with the values);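 active = mean inhibition across valid replicates above about 55%, limit read from the data; inconclusive = mean below that limit but half or more replicates reach it; inactive = mean below it, under half of replicates reach it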;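 also: signal also drops with host cell toxicity which is not excluded here; 0% = plate median of DMSO wells and 100% = zero luminescence signal; higher percent means less beta-gal luminescence so fewer parasites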
#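 System – NIH/3T3 host cells with β-galactosidase reporter T. cruzi · Doses – single 50 nL compound addition per well in DMSO · Reagent – 5000 T. cruzi trypomastigotes/well · Medium – Low-serum DMEM with 2% FBS · Timing – ≥90 h infection period, 3 h prior cell attachment · Evaluation – parasite load inhibition, % · Technique – GalScreen luminescence, 60 min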
# Mdm2-MdmX conf = human Mdm2/MdmX binding inhibition, confirmed; shares compounds with Mdm2 MdmX PPI; luminescent assay; inhibition, % at 8 µM; hit rate 55% among 10,000; AID 489028; in the data active = inhibition above about 40%
# Full FLuc ctr = full-length luciferase inhibition in Mdm2/MdmX counter-screen; shares compounds with Mdm2 MdmX PPI; SaOS-2 full-length luciferase counterscreen, luminescence; inhibition, % at 8 µM; hit rate 77% among 6,200; AID 504607;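 active = mean inhibition at 8 µM reaching about 37%, which flags the compound as non-specific, limit read from the data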;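 also: p53-null SaOS-2 cells with luciferase driven by a doxycycline-inducible promoter; compound on cells about two nights before reading with doxycycline added after day one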
# Active calls of the source: *; ? = inconclusive; · = no result given; + = active, no number. In the library only some 5.7% were active in any assay of this set; here they are far more common.
SMILES,Calb FLC,CSC inhib,SKKanGAS inh,Mdm2 MdmX PPI,Beta cell apopt,T cruzi repl,Mdm2-MdmX conf,Full FLuc ctr
COc1cccc(N2CCN(C(=O)C3CCCN(c4ncnc5c4nc4n5CCCCC4)C3)CC2)c1 (stereo not given),20,38,4,40,5,12,·,·
COc1ccc(C23CC4CC(CC(C4)C2)C3)cc1C(=O)NCCN(C)C,11,4,-4,62*,20,14,23,·
COc1cccc(/C=N/NC(=O)c2nc(-c3ccccc3)cc(-c3ccccc3)n2)c1O,114*,46,29,51*,8,6,20,·
CCOc1cccc(-c2nn(-c3ccccc3)cc2/C=C(/C#N)C(=O)NCCCn2ccnc2)c1,2,-9,4,77*,12,28,39,51*
COc1ccc(C)cc1S(=O)(=O)Nc1ccc2c(c1)N(C(C)=O)CCC2,-7,·,28,6,11,1,·,·
O=C(O)c1cccc(NC(=S)NC(=O)c2ccncc2)c1,-8,-7,-1,53*,-3,-15,14,·
Cc1ccccc1NC(=O)CN1C(=O)NC2(CCc3ccccc32)C1=O (stereo not given),·,-16,·,3,-1,·,·,·
CCC(=NNC(=O)c1ccc2c(c1)nc(C)n2CC)c1cc(F)ccc1O,·,21,·,58*,90*,·,22,·
COc1c(OC(C)=O)ccc(/C=C/c2ccc3cccc(OC)c3n2)c1[N+](=O)[O-],-25,·,6,-7,·,-7,·,·
CCOC(=O)c1sc(NC(=O)Nc2cccc(Cl)c2)cc1C,-10,-5,95*,78*,101*,52,71*,34
O=C1/C(=C/c2cccs2)SC(=S)N1CCC(=O)N1CCCCC1CCO (stereo not given),7,-1,-3,37,-22,-7,·,·
CCOC(=O)c1c2c(n(C)c1COC)C(=O)C(=O)c1ccc(Br)cc1-2,-36,121*,88*,99*,105*,-14,98*,4
CCNC(=O)CC1C(=O)N(c2ccccc2)C(=O)N1CCOC (stereo not given),2,-13,0,17,1,-9,·,·
O=C(N/N=C/c1ccc(Cl)c([N+](=O)[O-])c1)c1cc(-c2ccc3c4c(cccc24)CC3)n[nH]1,11,136*,17,100*,4,39,91*,61*
COc1ccccc1NC(=O)Cn1nnc(C(=O)NCc2cccs2)c1N,4,54,-9,56*,·,-9,64*,68*
O=C(O)CNC(=O)c1ccc(NC(=O)/C(=C/c2ccccc2)NC(=O)c2ccco2)cc1,4,-9,6,4,-5,-8,·,·
CC(C)n1cnc2c(NCc3ccccc3)cc(N[C@H](C)CO)cc21,·,124*,·,74*,114*,·,79*,52*
Cc1cc(=O)n(Cc2ccccc2)c(O)c1C#N,9,5,2,-12,-1,-16,·,·
Cc1cc(C)c(S(=O)(=O)Nc2ccnc(-c3cccnc3)n2)c(C)c1,-8,1,12,-1,-5,-6,·,·
CC1CC(C)CN(C(=O)COC(=O)CNC(=O)C23CC4CC(CC(C4)C2)C3)C1 (stereo not given),-6,-4,-2,3,-4,-16,·,·
Cc1ccc(-c2csc3ncnc(SCC(=O)O)c23)cc1,-3,-15,3,12,-2,0,·,·
COc1ccc(C)cc1S(=O)(=O)NC(C)C(=O)NC1CC1 (stereo not given),4,6,1,-7,-6,-5,·,·
Cc1cc(C)cc(OCC(=O)O/N=C(\N)c2ccccc2Cl)c1,-10,13,-5,16,0,4,·,·
Nc1ccc(N(CCO)CCO)cc1,43,3,7,4,-1,-13,·,·
CC(C)(C)C(=O)O/N=C(\N)c1c(Cl)cccc1Cl,9,9,2,54*,-1,-16,-6,·
SMILES,Calb FLC,CSC inhib,SKKanGAS inh,Mdm2 MdmX PPI,Beta cell apopt,T cruzi repl,Mdm2-MdmX conf,Full FLuc ctr
COc1cc(/C=C2/C(=O)N(C)C(=S)N2C)ccc1OCc1cccc(F)c1,4,-14,-1,88*,0,-12,24,·
O=C(Nc1ccccc1)Nc1ccc(Br)c(Cl)c1,46,40,4,87*,59,34,44*,48*
COc1ccc(-c2cc(C(F)(F)F)c(C#N)c(SCC(=O)Nc3ccccc3C#N)n2)cc1,0,-1,2,53*,14,-7,13,·
CCCCn1nnc(NC(=O)c2ccc(-c3ccccc3[N+](=O)[O-])o2)n1,-12,-1,3,-2,-4,5,·,·
COc1ccc(N=C2NC(=O)/C(=C/c3ccc(O)c(OC)c3)S2)cc1,50,49,40,45,36,-10,·,·
COc1ccc([N+](=O)[O-])c(S(=O)(=O)c2ccc(Cl)cc2)n1,-37,39,0,97*,83*,1,95*,52*
O=C(NC1CCCC1)c1sc(=S)n2c1[nH]c(=O)c1ccccc12,20,58,30,57*,6,11,9,·
CCCOc1ccc(CCCN=C(N)N)cc1Cl,1,50,13,52*,-5,29,19,·
O=C(/C=C/c1cccs1)c1cc(Br)ccc1OC(=O)N1CCOCC1,8,-10,0,53*,5,0,17,·
Cc1ccc(F)cc1NC(=O)COC(=O)COc1ccc(C#N)cc1,-8,-11,12,-23,-3,-2,·,·
O=C(Cc1c(F)c(F)c(F)c(F)c1F)Nc1nc(-c2ccccc2)cs1,-18,83*,19,57*,5,36,39,84*
Cc1ccc(-c2cnn3c(N4CCOCC4)cc(C)nc23)cc1,6,5,2,64*,-8,7,69*,+
Cc1cccc(NC(=O)c2cc(NC(=O)C3CCCCC3C(=O)O)ccc2N2CCCCC2)c1 (stereo not given),·,5,·,-17,·,·,·,·
